GSTO1 counter: GSTO1 inhibition, counter-screen for RBBP9 inhibitors; recombinant GSTO1, activity-based probe fluorescence polarization; inhibition, % at 5.96 µM; 300,000 compounds, 1.1% hits; AID 1974;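 active means inhibition above the campaign mean inhibition plus 3 SD, cut at about 35% in these data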;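 further: 0% = GSTO1-1 with DMSO and 100% = wells lacking GSTO1-1 enzyme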
CTSL1 counter: counter-screen for PFM18AAP inhibitors: inhibitors of F. hepatica cathepsin L1. inhibition, % at 5.96 µM. 300,000 compounds, 0.49% hits. recombinant F. hepatica cathepsin L1, Z-Leu-Arg-MCA fluorescence;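 active means inhibition above the mean of all tested compounds plus 3 SD, set per screening campaign, cut at about 17% in these data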;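 further: 0% = plate median of test compound wells and 100% = 1 µM Z-Phe-Ala-diazomethylketone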
PAD4 FP inh: inhibitors of human PAD4 | Q9UM07 | recombinant PAD4, RCA probe fluorescence polarization | inhibition, % at 6.36 µM | 330,000 compounds, 0.41% hits;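 active means percent inhibition above a cutoff equal to the mean of all tested compounds plus 3 SD, cut at about 15% in these data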;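 further: 0% = PAD4 with RCA probe and DMSO and 100% = probe without PAD4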
Target sequence (Q9UM07 whole entry, looked up): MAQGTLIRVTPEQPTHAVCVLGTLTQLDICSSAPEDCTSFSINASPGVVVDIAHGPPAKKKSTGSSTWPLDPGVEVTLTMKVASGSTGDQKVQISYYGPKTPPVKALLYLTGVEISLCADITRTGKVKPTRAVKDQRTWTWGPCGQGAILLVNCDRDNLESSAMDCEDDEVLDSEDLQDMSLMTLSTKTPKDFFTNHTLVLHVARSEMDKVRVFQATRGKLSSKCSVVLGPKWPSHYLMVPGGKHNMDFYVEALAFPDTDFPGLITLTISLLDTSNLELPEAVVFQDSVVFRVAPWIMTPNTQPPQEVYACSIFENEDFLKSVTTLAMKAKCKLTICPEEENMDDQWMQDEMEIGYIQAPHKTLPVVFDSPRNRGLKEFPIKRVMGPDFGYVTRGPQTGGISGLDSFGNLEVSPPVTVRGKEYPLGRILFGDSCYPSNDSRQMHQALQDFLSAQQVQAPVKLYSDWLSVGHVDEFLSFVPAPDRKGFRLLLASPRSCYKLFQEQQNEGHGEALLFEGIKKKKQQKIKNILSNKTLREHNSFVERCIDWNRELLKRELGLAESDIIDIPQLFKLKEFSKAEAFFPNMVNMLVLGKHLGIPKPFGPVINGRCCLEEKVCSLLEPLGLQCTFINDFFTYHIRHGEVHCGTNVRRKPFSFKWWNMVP
TDP2 absorb: blocks human TDP2 phosphodiesterase activity; O95551; recombinant TDP2, T5PNP hydrolysis, p-nitrophenol absorbance 415 nm; inhibition, % at 12.8 µM; 370,000 compounds, 0.34% hits; AID 720702;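 active means inhibition above the mean of all tested compounds plus 3 SD, set per campaign, cut at about 25% in these data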;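 further: 0% = DMSO with enzyme and 100% = buffer with substrate but no TDP2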
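System – recombinant human TDP2 · Amount – 120 nM TDP2 per well · Buffer or medium – Mg2+-containing Tris-HCl buffer, pH 7.5 · Reagent – T5PNP substrate, 5 mM · Dosing – 12.8 µM single point, 1% DMSO · Incubation – 2 h at 37 °C · Measured by – epi absorbance · Read-out basis – percent inhibition · Benchmarks – high control without enzyme, low control DMSO plus TDP2 · Repeats – singlicate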
PRMT1 FP inh: PRMT1 (human) inhibition, primary screen | inhibition, % at 2.79 µM | recombinant PRMT1, activity-based probe fluorescence polarization | Q99873 | 370,000 compounds, 1.3% hits;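 active means inhibition above about 21% made by adding two undisclosed values, limit read from the data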
GSTO1 inh conf: confirmation of human GSTO1 inhibitors; shares compounds with GSTO1 counter; recombinant GSTO1, probe fluorescence polarization; inhibition, % at 5.96 µM; 2,400 compounds, 54% hits; AID 2176;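 active means inhibition above the primary screen's cutoff, its mean inhibition plus 3 SD, cut at about 35% in these data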;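 further: loss of polarization as inhibitors block binding of rhodamine sulfonate ester activity probe; 0% = GSTO1 with DMSO and 100% = wells lacking GSTO1 enzyme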
GSTO1 ABPP inh: GSTO1 (human) inhibition by gel ABPP. shares compounds with GSTO1 counter. recombinant GSTO1, gel ABPP SE-Rh probe fluorescence. inhibition, % at 1 µM. 130 compounds, 30% hits. AID 463110;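 active means inhibition of the enzyme GSTO1 above about 75%, limit read from the data; inactive means inhibition below that limit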
Numbers without * were called inactive; x = not tested or not shown. A selection: hits, their analogues and other compounds. The true share with any hit is near 2.5%.

SMILES	GSTO1 counter	CTSL1 counter	PAD4 FP inh	TDP2 absorb	PRMT1 FP inh	GSTO1 inh conf	others
COc1cc(NC(=O)C2CCN(c3nnc(-n4cccc4)s3)CC2)cc(OC)c1	x	x	x	7	-2	x
Cc1ccc(C(=O)N(C)[C@H]2C[C@H]3c4[nH]c5c(-c6ccc7c(c6)OCO7)cccc5c4CCN3C[C@H]2[C@H](C)O)cc1	x	x	x	-3	-1	x
CCOC(=O)c1c(C)n(C)c2cc(Br)c(O)c(O)c12	45*	-3	-10	-4	14	13
O=C(CNC(=O)c1ccccc1)OCc1cc(=O)n2cc(Br)ccc2n1	1	5	-5	-10	-1	x
COc1ccc(C2SCCN2C(=S)Nc2cccc(C(F)(F)F)c2)cc1 (stereo unspecified)	-2	0	0	6	8	x
Nn1c(SCC(=O)Nc2cc(C(F)(F)F)ccc2Cl)nnc1-c1n[nH]c2c1CCC2	x	x	x	7	-3	x
O=C(CCl)Nc1nc(-c2ccco2)c(-c2ccco2)s1	88*	21*	3	5	32*	88*
CCN=c1scc(C)n1/N=C/c1cc(Br)c(O)c(Br)c1	46*	6	-2	-4	-5	21
CC1CCN(C2=NC(=O)/C(=C/c3ccccc3F)S2)CC1	-4	-1	-4	-8	2	x
Cc1cc2c(=O)n(Cc3ccco3)c(SCC(=O)N3CCCc4ccccc43)nc2s1	-4	4	5	-2	8	x
O=C(NC1CCCCC1)C(c1cccnc1)N(C(=O)CCl)c1ccccc1Cl (stereo unspecified)	88*	15	-2	4	0	83*	GSTO1 ABPP inh=40
O=C1C2C3C=CC(CC3)C2C(=O)N1c1ccccc1 (stereo unspecified)	x	x	x	8	-2	x
CCOC(=O)NC1(NC2CCCCC2)Oc2ccccc2O1	52*	-3	5	0	19	7
COc1cc(-c2nnc(SCC(=O)c3ccc(C)cc3)o2)cc(OC)c1OC	38*	6	2	-7	1	27
O=C(NC1CCCCC1)C(c1cccnc1)N(C(=O)CCl)c1ccc(F)cc1 (stereo unspecified)	95*	-1	3	3	1	97*	GSTO1 ABPP inh=82*
O=C(O)CCCN1C(=O)/C(=C\c2ccccc2OCc2ccccc2)SC1=S	39*	3	-4	-12	-1	48*
Cc1nn(-c2ccccc2)c2sc(C(=O)NCCc3ccccc3)cc12	x	x	x	8	-3	x
O=C(CSc1nc2ccccc2o1)N/N=C/c1ccc(O)c(O)c1	57*	-1	2	-20	20	11
COc1ccccc1/C=C/C=C1\Oc2c(ccc(O)c2CN2CCN(CCO)CC2)C1=O	3	6	0	-6	11	x
COc1ccc2c(c1)CNC2CS(=O)(=O)NCCc1ccccc1 (stereo unspecified)	x	x	x	10	5	x
COc1ccc2nc(-c3ccco3)c(-c3ccco3)nc2c1	72*	11	2	15	63*	41*
COc1ccc(N2CCN(S(=O)(=O)c3ccc4oc(=O)ccc4c3)CC2)cc1	-1	0	-7	-2	-2	x
COc1ccc(N(C(=O)c2snc(C(N)=O)c2N)C(C(=O)NC2CCCC2)c2cccs2)cc1OC (stereo unspecified)	1	2	-1	-10	1	x
COc1ccc2nc(C)cc(SCC(=O)N/N=C/c3ccc(O)c(O)c3)c2c1	51*	3	6	5	6	4
COc1cc(/C=N/Nc2nc3ccccc3s2)cc([N+](=O)[O-])c1O	48*	2	-3	-16	6	50*
SMILES	GSTO1 counter	CTSL1 counter	PAD4 FP inh	TDP2 absorb	PRMT1 FP inh	GSTO1 inh conf	others
COc1ccc(C=Nn2c(-c3ccc(F)cc3)n[nH]c2=S)cc1OCc1ccccc1	x	x	x	10	-1	x
Cc1ccc(S(=O)(=O)N/N=C\c2cc3c(cc2Br)OCO3)cc1	10	-1	4	3	-1	x
Cc1ccccc1NC(=O)Cc1nc(CCl)cs1	93*	-3	-1	-17	10	95*	GSTO1 ABPP inh=74
COc1ccc(C(=S)N2CCNCC2)cc1	-4	-3	-3	0	1	x
COc1cccc(Cn2c(N)c(C#N)c3nc4ccccc4nc32)c1OC	41*	1	-12	-8	1	-2
CCN(CC)C(=O)CC[C@H]1CC[C@]2(CCCN(C(=O)C(C)(C)C)C2)O1	x	x	x	0	-1	x
O=C(c1sc2cc(F)ccc2c1Cl)N1CCN(c2cccc(Cl)c2)CC1	-3	-7	1	11	5	x
O=[N+]([O-])c1cncc([N+](=O)[O-])c1Nc1cccc(O)c1	70*	3	6	1	5	13
CCOc1cc(/C=C2/SC(=S)N(CC(=O)O)C2=O)ccc1OC(=O)c1cccs1	-64	4	0	0	3	x
O=C1NN(c2ccccc2)C(=O)/C1=C/c1ccc(Sc2cccc3ccccc23)o1	49*	6	1	-16	6	66*
CC(=O)NCC(=O)OCC(=O)N1c2ccccc2Sc2ccccc21	1	-23	-7	4	3	x
COc1ccc(N2C(=O)CC(NCC#N)C2=O)cc1 (stereo unspecified)	2	-4	0	-4	12	x
O=C1CC(N(O)c2ccccc2)C(=O)N1c1cc(Cl)cc(Cl)c1 (stereo unspecified)	68*	0	15*	-1	13	3
Cc1ccc(C(=O)OCn2ncc(Cl)c(Cl)c2=O)cc1	45*	-9	20*	21	2	46*
CN=CC1=C(O)c2ccccc2C1=O	-4	2	-1	-5	-1	x
CC(/C=C1\SC(=S)N(NS(=O)(=O)c2ccc(C)cc2)C1=O)=C\c1ccccc1	48*	0	-7	5	7	36*
Cc1sc2nc(SCC(=O)c3ccc(O)c(O)c3)n(C)c(=O)c2c1C	x	x	x	-2	4	x
COc1ccc(Cc2nnc(SCC(=O)N3CCN(c4ccccc4)CC3)o2)cc1	10	-7	-1	-7	3	x
Cc1nnsc1S(=O)c1ccc(Cl)cc1 (stereo unspecified)	-1	-2	2	-6	3	x
COCc1[nH][nH]c(=O)c1/C=N/N1CCOCC1	38*	0	-8	-3	0	6
S=C(NCCNC(=S)Nc1ccccc1)Nc1ccccc1	8	-1	3	-3	0	x
COc1cc(Sc2ccc(C)cc2)c(OC)cc1N	47*	2	-19	-3	35*	7
Cc1cccc(-c2cccc3c4c([nH]c23)[C@@H]2C[C@H](N(C)C(=O)C3CCCCC3)[C@H]([C@H](C)O)CN2CC4)c1	x	x	x	-10	0	x

Screening results: PubChem, The Scripps Research Institute Molecular Screening Center
